Results from BindingDB's records for doi:10.1021/jm0300274 (The University of Georgia, 2003).

Test system: HIV-1 (antiviral activity in human PBM cells)
Experiment: Anti-HIV-1 activity determined in human peripheral blood mononuclear PBM cells, expressed as EC50
Summary of the method: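 PHA-stimulated (2-3 days) human PBM cells from healthy seronegative donors were infected with HIV-1 LAI for 1 h in bulk, then placed into 10-fold serial compound dilutions. Medium contained IL-2 and DEAE-dextran. After 5 days at 37 °C, supernatant virus was pelleted and RT activity measured. EC50 was taken from the concentration-response curve by the median effect method.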

Compound | EC50 [µM]
Nc1nc2c(ncn2[C@@H]2CC(F)(F)[C@H](CO)O2)c(=O)[nH]1 | > 100
Cc1cn([C@H]2C=C(F)[C@H](CO)O2)c(=O)[nH]c1=O | > 100
O=c1[nH]cnc2c1ncn2[C@@H]1CC(F)(F)[C@H](CO)O1 | > 100
Nc1nc2c(ncn2[C@H]2C=C(F)[C@H](CO)O2)c(=O)[nH]1 | > 100
Nc1ccn([C@@H]2CC(F)(F)[C@H](CO)O2)c(=O)n1 | 11.5
Nc1nc(=O)n([C@H]2CC(F)(F)[C@H](CO)O2)cc1F | > 100
Nc1ncnc2c1ncn2[C@H]1CC(F)(F)[C@H](CO)O1 | > 100
Nc1ncnc2c1ncn2[C@H]1C=C(F)[C@H](CO)O1 | > 100
Nc1nc2c(ncn2[C@@H]2C=C(F)[C@H](CO)O2)c(=O)[nH]1 | 38.5
Nc1nc(=O)n([C@@H]2CC(F)(F)[C@H](CO)O2)cc1F | 8.8
Cc1cn([C@@H]2CC(F)(F)[C@H](CO)O2)c(=O)[nH]c1=O | > 100
Cc1cn([C@H]2CC(F)(F)[C@H](CO)O2)c(=O)[nH]c1=O | > 100
O=c1ccn([C@H]2CC(F)(F)[C@H](CO)O2)c(=O)[nH]1 | > 100
Nc1ccn([C@H]2CC(F)(F)[C@H](CO)O2)c(=O)n1 | > 100
O=c1ccn([C@@H]2CC(F)(F)[C@H](CO)O2)c(=O)[nH]1 | > 100
Nc1ncnc2c1ncn2[C@@H]1CC(F)(F)[C@H](CO)O1 | > 100
Cc1cn([C@@H]2C=C(F)[C@H](CO)O2)c(=O)[nH]c1=O | > 100
Nc1nc2c(ncn2[C@H]2CC(F)(F)[C@H](CO)O2)c(=O)[nH]1 | > 100
O=c1[nH]cnc2c1ncn2[C@H]1CC(F)(F)[C@H](CO)O1 | > 100
Nc1ncnc2c1ncn2[C@@H]1C=C(F)[C@H](CO)O1 | > 100
O=c1[nH]cnc2c1ncn2[C@H]1C=C(F)[C@@H](CO)O1 | > 100
